Series [1] is described as follows: Chemical stability of the compound assessed as compound hydrolysis at 50 uM in HEPES buffer incubated for 12 hrs at pH 7.5 at 37 degC by UV-visible spectrometry. It counts as physicochemical. Particulars: pH 7.5, 12 h. The method in brief: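 Hydrolysis followed by UV−vis spectrometry after incubation for 12 h at pH 7.5 and 37 °C.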
The nature of series [2]: Chemical stability of the compound assessed as compound hydrolysis at 50 uM in Opti-Mem solution incubated for 12 hrs at pH 7.5 at 37 degC by UV-visible spectrometry. In kind it is physicochemical. Conditions: buffer, pH 7.5, 12 h.
Series [3] relates to U2OS. Nature of the series: Activation of p53 in human U2OS cells expressing EGFP assessed as increase of EGFP expression at 2.5 uM after 48 hrs relative to Nutlin-3. It counts as cell-based. The method in brief: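 U2OS-pLV cells carrying an integrated p53-responsive EGFP reporter; compounds at 2.5 μM for 48 h. Read-out is the percentage of EGFP-positive cells, counted by high-content screening. The value is the ratio to the response with Nutlin-3, which is set as 1.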

Series [4] relates to U2OS. Put plainly: Cytotoxicity against human U2OS cells expressing p53 assessed as number of cells by Hoechst stain staining relative to Nutlin-3. In kind it is functional. The method in brief:
(§1)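 p53+ and p53− cells treated, then Hoechst-stained; surviving cells counted. The value is the ratio of compound effect to Nutlin-3 effect, which is set as 1.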

The subject of series [5] is U2OS. Put plainly: Cytotoxicity against human p53 deficient U2OS cells assessed as number of cells by Hoechst stain staining relative to Nutlin-3. It counts as functional. The method in brief: as §1
For series [6], the target named is Cellular tumor antigen p53 (Homo sapiens) (UniProt P04637). Put plainly: Stabilization of p53 in human U2OS cells assessed as intracellular p53 level at 0.5 uM after 12 hrs by Western blotting. It counts as cell-based. (Immunoblotting shows a protein as a band on a membrane.)
Sequence of Cellular tumor antigen p53 (Homo sapiens) (P04637 whole entry, looked up): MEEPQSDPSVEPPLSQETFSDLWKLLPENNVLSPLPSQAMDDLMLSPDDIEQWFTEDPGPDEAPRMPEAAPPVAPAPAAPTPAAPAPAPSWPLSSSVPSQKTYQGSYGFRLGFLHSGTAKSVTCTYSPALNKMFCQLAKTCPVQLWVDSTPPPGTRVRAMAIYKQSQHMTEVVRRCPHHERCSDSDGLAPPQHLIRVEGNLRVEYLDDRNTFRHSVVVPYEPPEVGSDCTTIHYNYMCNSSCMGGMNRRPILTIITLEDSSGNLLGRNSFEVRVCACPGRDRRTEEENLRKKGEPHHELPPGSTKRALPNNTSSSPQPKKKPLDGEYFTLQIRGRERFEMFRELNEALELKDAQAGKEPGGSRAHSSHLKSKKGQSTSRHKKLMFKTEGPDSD
Series [7] deals with U2OS. Nature of the series: Activation of p53 in human U2OS cells assessed as increase of MDM2 expression at 0.5 uM after 12 hrs by Western blotting. It counts as cell-based.
Series [8] deals with U2OS. Put plainly: Activation of p53 in human U2OS cells assessed as increase of MDM2 expression at 2.5 uM after 12 hrs by Western blotting. It counts as cell-based.

SMILES strings stand for the structures. Calls of active or inactive are those of the source. No cut-off for these calls is given here.

Take `O=C1C(=O)N(CN2CCN(c3ccccc3)CC2)c2ccccc21`: the Stability entry in series [1] and in series [2] was “Unstable” throughout.

As for `O=C1Nc2ccccc2/C1=N/c1ccc(C(=O)NCc2ccccc2)cc1`, the Stability result in series [1] and in series [2] was “Unstable” throughout.

With `C[C@H](NC(=O)c1ccc(/N=C2\C(=O)N(CN3CCN(Cc4ccccc4)CC3)c3ccccc32)cc1)c1ccccc1`, the Ratio in the series on U2OS [3] is 8.7; in the series on U2OS [4], 0.04; in the series on U2OS [5] it was 0.27.

In the case of `O=C(NCc1ccccc1)c1ccc(/N=C2\C(=O)N(CN3CCN(Cc4ccccc4)CC3)c3ccccc32)cc1`, the Ratio with U2OS [3] came out at 4.2; in the series on U2OS [4] it was 0.1; with U2OS [5], 0.19.

Consider `COc1cccc2c1C(=O)c1c(O)c3c(c(O)c1C2=O)C[C@@](O)(C(=O)CO)C[C@@H]3O[C@H]1C[C@H](N)[C@H](O)[C@H](C)O1`, for which the result in series [6] was Active. The outcome with U2OS [7] was inactive.

Take `CN(Cc1ccccc1)CN1C(=O)/C(=N\c2ccc(C(=O)NCc3ccccc3)cc2)c2ccccc21`: the values for the Ratio in the series on U2OS [3], with U2OS [4] and in the series on U2OS [5] were 3.1, 0.14 and 0.41, respectively.

With `O=C(NCc1ccccc1)c1ccc(/N=C2\C(=O)N(CN3CCN(c4ccccc4F)CC3)c3ccccc32)cc1`, the values for the Ratio in the series with U2OS [3], in the series with U2OS [4] and in the series with U2OS [5] were 3.6, 0.11 and 0.24, respectively.

Turning to `O=C(NCc1ccccc1)c1ccc(/N=C2\C(=O)N(CN3CCC(Cc4ccccc4)CC3)c3ccccc32)cc1`, the Ratio amounted to 4.9 in the series with U2OS [3], 0.14 with U2OS [4] and 0.32 in the series with U2OS [5].

`COc1ccc(C2=N[C@@H](c3ccc(Cl)cc3)[C@@H](c3ccc(Cl)cc3)N2C(=O)N2CCNC(=O)C2)c(OC(C)C)c1`: the outcome in the series on U2OS [8] was inactive.

As for `O=C(NCc1ccccc1)c1ccc(/N=C2\C(=O)N(CN3CCN(c4ccccc4)CC3)c3ccccc32)cc1`, the Ratio came to 3.9 in the series with U2OS [3], 0.22 in the series with U2OS [4] and 0.4 in the series with U2OS [5]. The outcome with U2OS [8] was inactive.

(Values after ChEMBL document CHEMBL3621156, “Discovery of Novel Isatin-Based p53 Inducers” (ACS Med Chem Lett, 2015).)
